We go through 23 molecules from ChEMBL document CHEMBL4393683, “A combinatorial approach for the discovery of drug-like inhibitors of 15-lipoxygenase-1” (Eur J Med Chem, 2019).

The structures appear in SMILES notation. Calls of active or inactive are those of the source. The rule behind the calls is not given here.

Data set [1] is described as follows: Antioxidant activity assessed as ferric ion reducing activity by measuring Fe2+ levels using Fe2+-TPTZ measured 15 secs for 5 mins by FRAP assay. The class given is functional.
Data set [2] is described as follows: Antioxidant activity assessed as DPPH radical scavenging activity at 250 uM incubated for 15 mins under dark condition by spectrophotometric method. It counts as functional. In short, it runs like this: (§1)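 DPPH radical-scavenging assay run in triplicate in MeOH with 10% DMSO. Compounds were serially diluted 10-fold from a top concentration of 1 mM, or 250 or 500 µM for some, down to 1 nM, with DPPH fixed at 0.1 mM. Incubation was 15 min at ambient temperature, protected from light, with A517 read. The compound-only series was subtracted, data normalized to no-inhibitor absorbance, and EC50 fitted by nonlinear dose–response.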

A short description of data set [3]: Stability of compund in pH 7.5 HEPES buffer at 25 uM in presence of substrate linoleic acid by UV absorption analysis. As to conditions: pH 7.5, 25 µM. It counts as physicochemical. In short, it runs like this:
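Enzyme-free control in 25 mM HEPES pH 7.5 at 25 µM compound, run in triplicate, with buffer replacing enzyme. 10 µL of 500 µM linoleic acid stock in ethanol was added; ethanol alone served as the blank, and DMSO/buffer as the vehicle control. Absorbance at 234 nm was monitored over time.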

A short description of data set [4]: Stability of compund in pH 7.5 HEPES buffer at 25 uM in presence of human recombinant N-terminal His6-tagged 15-LOX1 expressed in Escherichia coli BL21(DE3) by UV absorption analysis. It counts as physicochemical. As to conditions: pH 7.5, 25 µM. In short, it runs like this:
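LA-free control in 25 mM HEPES pH 7.5 at 25 µM compound, run in triplicate. Buffer plus compound was mixed with 10 µL ethanol in place of substrate, then 15-LOX-1 enzyme solution was added. DMSO/buffer served as the vehicle control and buffer replaced enzyme in the blank. Absorbance at 234 nm was monitored over time.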

For data set [5], the target named is T1, Polyunsaturated fatty acid lipoxygenase ALOX15 (Homo sapiens, UniProt P16050).
T1 sequence (P16050 whole entry): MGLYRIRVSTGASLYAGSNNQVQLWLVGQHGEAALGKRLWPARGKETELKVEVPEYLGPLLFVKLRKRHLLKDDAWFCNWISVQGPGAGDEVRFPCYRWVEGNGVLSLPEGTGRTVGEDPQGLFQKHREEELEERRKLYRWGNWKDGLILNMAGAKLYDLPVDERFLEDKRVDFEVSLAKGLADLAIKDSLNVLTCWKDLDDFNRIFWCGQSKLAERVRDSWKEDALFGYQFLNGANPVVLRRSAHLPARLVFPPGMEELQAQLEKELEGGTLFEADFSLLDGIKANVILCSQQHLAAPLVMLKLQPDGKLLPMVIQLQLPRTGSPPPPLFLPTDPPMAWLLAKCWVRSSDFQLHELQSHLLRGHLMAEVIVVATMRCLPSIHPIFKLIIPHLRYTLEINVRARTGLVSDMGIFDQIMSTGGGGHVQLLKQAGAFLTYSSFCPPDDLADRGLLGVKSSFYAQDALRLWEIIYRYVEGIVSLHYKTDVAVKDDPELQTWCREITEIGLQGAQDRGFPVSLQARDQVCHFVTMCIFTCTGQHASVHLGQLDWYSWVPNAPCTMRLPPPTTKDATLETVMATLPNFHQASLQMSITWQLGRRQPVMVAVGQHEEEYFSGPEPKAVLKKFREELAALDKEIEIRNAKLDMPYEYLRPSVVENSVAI
The data set can be described thus: Inhibition of human recombinant N-terminal His6-tagged 15-LOX1 expressed in Escherichia coli BL21(DE3) using linoleic acid as substrate preincubated for 8 mins followed by substrate addition by UV absorption analysis.

A short description of data set [6]: Antioxidant activity assessed as DPPH radical scavenging activity at 500 uM incubated for 15 mins under dark condition by spectrophotometric method. It counts as functional. In short, it runs like this:
as §1

Data set [7] in a line: Antioxidant activity assessed as DPPH radical scavenging activity incubated for 15 mins under dark condition by spectrophotometric method. It counts as functional. In short, it runs like this:
as §1

With `CCOC(=O)c1[nH]c2cc(Cl)ccc2c1/C=N/NC(=O)Cc1ccc(OC)c(OC)c1`, the Activity in data set [1] is below 50 µmol/L. For the same molecule, the outcome in data set [2] was inactive. The Stability result in data set [3] and in data set [4] was “Stable” throughout.

In the case of `CCCCC(=O)N/N=C/c1c(C(=O)OCC)[nH]c2cc(Cl)ccc12`, the IC50 in data set [5] is above 10 µM.

On to `CCOC(=O)c1[nH]c2cc(Cl)ccc2c1/C=N/NC(=O)COc1ccc(Cl)cc1`, for which the Activity in data set [1] was below 50 µmol/L. Further, the result in data set [6] was inactive. In addition, the Stability result in data set [3] and in data set [4] was “Stable” in each case.

For the molecule `CCOC(=O)c1[nH]c2cc(Cl)ccc2c1/C=N/NC(=O)COc1cccc2ccccc12`, in data set [5], the IC50 is above 10 µM.

With `CCOC(=O)c1[nH]c2cc(Cl)ccc2c1/C=N/NC(=O)Cc1cccc(O)c1`, the IC50 in data set [5] came to 1.8 µM. Also, the Activity in data set [1] was below 50 µmol/L. For the same molecule, the result in data set [7] was inactive. Further, the Stability result in data set [3] and in data set [4] was “Stable” each time.

On to `CCOC(=O)c1[nH]c2cc(Cl)ccc2c1/C=N/NC(=O)CSc1nc2ccccc2[nH]1`, for which the Activity in data set [1] was below 50 µmol/L. The outcome in data set [7] was inactive. For the same molecule, the Stability entry in data set [3] and in data set [4] was “Stable” each time.

For the molecule `CCOC(=O)c1[nH]c2cc(Cl)ccc2c1/C=N/NC(=O)CNc1cccc([N+](=O)[O-])c1`, the IC50 in data set [5] is above 10 µM.

Take `CCOC(=O)c1[nH]c2cc(Cl)ccc2c1C=O`: in data set [1], the Activity was below 50 µmol/L. Further, in data set [7], the outcome was inactive.

Regarding `CCOC(=O)c1[nH]c2cc(Cl)ccc2c1/C=N/NC(=O)CC1CCCC1`, the half-maximal inhibitory concentration (IC50) in data set [5] is above 10 µM.

In the case of `CCOC(=O)c1[nH]c2cc(Cl)ccc2c1/C=N/NC(=O)c1cc(C(C)(C)C)nn1Cc1cccc(C)c1`, the IC50 in data set [5] was determined as 4.22 µM. The Activity in data set [1] was below 50 µmol/L. In data set [7], the outcome was inactive.

Take `CCOC(=O)c1[nH]c2cc(Cl)ccc2c1/C=N/NC(=O)Cc1ccccc1`: the IC50 in data set [5] was above 10 µM. Besides, the Activity in data set [1] is below 50 µmol/L. The result in data set [7] was inactive.

`O=C1O[C@H]([C@@H](O)CO)C(O)=C1O` [ASCORBIC ACID]: the EC50 in data set [7] amounted to 17.2 µM.

`CCOC(=O)c1[nH]c2cc(Cl)ccc2c1/C=N/NC(=O)COc1ccccc1Cl`: the Activity in data set [1] was below 50 µmol/L. Besides, the result in data set [2] was inactive. The Stability entry in data set [3] and in data set [4] was “Stable” each time.

For `CCOC(=O)c1[nH]c2cc(Cl)ccc2c1/C=N/NC(=O)COc1ccc(Cl)cc1Cl`, the Activity in data set [1] is below 50 µmol/L. Also, the result in data set [7] was inactive. Besides, the Stability entry in data set [3] and in data set [4] was “Stable” in each case.

As to `CCOC(=O)c1[nH]c2cc(Cl)ccc2c1/C=N/NC(=O)Cc1cccnc1`, the Activity in data set [1] was below 50 µmol/L. Also, in data set [7], the result was inactive. The Stability result in data set [3] and in data set [4] was “Stable” each time.

For `CCOC(=O)c1[nH]c2cc(Cl)ccc2c1/C=N/NC(=O)[C@H](Cc1ccccc1)NC(=O)OC(C)(C)C`, in data set [5], the IC50 was above 10 µM.

For `CCOC(=O)c1[nH]c2cc(Cl)ccc2c1/C=N/NC(=O)CCC(C)C`, the IC50 in data set [5] is above 10 µM.

In the case of `CCOC(=O)c1[nH]c2cc(Cl)ccc2c1/C=N/NC(=O)Cc1cccs1`, in data set [5], the IC50 is above 10 µM.

As to `CCOC(=O)c1[nH]c2cc(Cl)ccc2c1/C=N/NC(=O)COc1ccc([N+](=O)[O-])cc1`, the IC50 in data set [5] is above 10 µM.

`CCOC(=O)c1[nH]c2cc(Cl)ccc2c1/C=N/NC(=O)COc1ccccc1`: the IC50 in data set [5] was above 10 µM. The Activity in data set [1] was below 50 µmol/L. Moreover, in data set [6], the result was inactive.

`CCOC(=O)c1[nH]c2cc(Cl)ccc2c1/C=N/NC(=O)CCCOc1ccc(Cl)cc1Cl`: the IC50 in data set [5] was above 10 µM.

For `CCOC(=O)c1[nH]c2cc(Cl)ccc2c1/C=N/NC(=O)CCc1ccccc1`, the IC50 in data set [5] was above 10 µM.

On to `CCOC(=O)c1[nH]c2cc(Cl)ccc2c1/C=N/NC(=O)C1CCN(C(=O)OC(C)(C)C)CC1`, for which the IC50 in data set [5] amounted to 0.47 µM. In addition, the Activity in data set [1] was below 50 µmol/L. The result in data set [7] was inactive. In addition, the Stability entry in data set [3] and in data set [4] was “Stable” throughout.
